ChEMBL document CHEMBL4689842, “EUbOPEN Chemogenomics Library wave 1” (2021)
Values joined by “and” are separate entries in the source; they are usually repeats but may differ in a detail not shown here. Equal values may be shown once.

System: Fibroblast
Experiment: Multiplex assay against human fibroblast
Format: toxicity, cell-based
Procedure, shortened: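 With compound added, live cells were imaged on a CQ1 microscope at 37°C and 5% CO2; staining with Hoechst33342, BioTracker Green Microtubule Cytoskeleton Dye, MitoTracker Red and Annexin V Alexa Fluor 680 had been done at seeding. The CellPathfinder machine-learning gating scheme split cells into Hoechst high-intensity objects or normal cells, normal cells into healthy, pyknosed or fragmented nuclei, and pyknosed cells into mitotic or apoptotic. The tubulin, mitochondrial-mass and membrane-permeability phenotypes are per cents of healthy-nucleus cells.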

[1] = 12 h, 1 µM, compound concentration 1 uM, replicate 1
[2] = 12 h, 1 µM, compound concentration 1 uM, replicate 2
[3] = 12 h, 10 µM, compound concentration 10 uM, replicate 1
[4] = 12 h, 10 µM, compound concentration 10 uM, replicate 2
[5] = 24 h, 1 µM, compound concentration 1 uM, replicate 1
[6] = 24 h, 1 µM, compound concentration 1 uM, replicate 2
[7] = 24 h, 10 µM, compound concentration 10 uM, replicate 1
[8] = 24 h, 10 µM, compound concentration 10 uM, replicate 2
[9] = 48 h, 1 µM, compound concentration 1 uM, replicate 1
[10] = 48 h, 1 µM, compound concentration 1 uM, replicate 2
[11] = 48 h, 10 µM, compound concentration 10 uM, replicate 1
[12] = 48 h, 10 µM, compound concentration 10 uM, replicate 2

With CN1CCCC(n2nc(Cc3ccc(Cl)cc3)c3ccccc3c2=O)CC1.Cl (centres undefined) [AZELASTINE HYDROCHLORIDE] the “Population Apoptotic (%)” value [1] was 47%, the “Population Fragmented Nuclei (%)” value [1] was 25% and the “Population Healthy Nuclei (%)” value [1] was 50%. The “Population Hoechst High Intensity Objects (%)” value [1] was 11%, the “Population Membrane Permeable-Phenotype (%)” value [1] was 26% and the “Population Mitochondria Different-Phenotype (%)” value [1] was 9%. For the same compound, the “Population Mitotic Cells (%)” value [1] was 52%, the “Population Normal (%)” value [1] was 88% and the “Population Pyknosed Nuclei (%)” value [1] was 23%. The “Population Tubulin-Different-Phenotype (%)” value [1] was 65%, the “Total Cell Count” value [1] was 92 and the “Population Apoptotic (%)” value [2] was 25%. For the same compound, the “Population Fragmented Nuclei (%)” value [2] was 6%, the “Population Healthy Nuclei (%)” value [2] was 84% and the “Population Membrane Permeable-Phenotype (%)” value [2] was 7%. For the same compound, the “Population Mitochondria Different-Phenotype (%)” value [2] was 57%, the “Population Mitotic Cells (%)” value [2] was 75% and the “Population Pyknosed Nuclei (%)” value [2] was 8%. The “Population Tubulin-Different-Phenotype (%)” value [2] was 68%, the “Total Cell Count” value [2] was 51 and the “Population Apoptotic (%)” value [3] was 74%. For the same compound, the “Population Fragmented Nuclei (%)” value [3] was 26%, the “Population Healthy Nuclei (%)” value [3] was 38% and the “Population Hoechst High Intensity Objects (%)” value [3] was 18%. For the same compound, the “Population Membrane Permeable-Phenotype (%)” value [3] was 13%, the “Population Mitochondria Different-Phenotype (%)” value [3] was 55% and the “Population Mitotic Cells (%)” value [3] was 25%. For the same compound, the “Population Normal (%)” value [3] was 81%, the “Population Pyknosed Nuclei (%)” value [3] was 34% and the “Population Tubulin-Different-Phenotype (%)” value [3] was 93%. For the same compound, the “Total Cell Count” value [3] was 138, the “Population Apoptotic (%)” value [4] was 57% and the “Population Fragmented Nuclei (%)” value [4] was 14%. The “Population Healthy Nuclei (%)” value [4] was 70%, the “Population Hoechst High Intensity Objects (%)” value [4] was 4% and the “Population Membrane Permeable-Phenotype (%)” value [4] was 84%. The “Population Mitochondria Different-Phenotype (%)” value [4] was 98%, the “Population Mitotic Cells (%)” value [4] was 42% and the “Population Normal (%)” value [4] was 95%. The “Population Pyknosed Nuclei (%)” value [4] was 15%, the “Population Tubulin-Different-Phenotype (%)” value [4] was 100% and the “Total Cell Count” value [4] was 96. For the same compound, the “Population Apoptotic (%)” value [5] was 40%, the “Population Fragmented Nuclei (%)” value [5] was 31% and the “Population Healthy Nuclei (%)” value [5] was 42%. For the same compound, the “Population Hoechst High Intensity Objects (%)” value [5] was 10%, the “Population Membrane Permeable-Phenotype (%)” value [5] was 36% and the “Population Mitochondria Different-Phenotype (%)” value [5] was 11%. For the same compound, the “Population Mitotic Cells (%)” value [5] was 59%, the “Population Normal (%)” value [5] was 89% and the “Population Pyknosed Nuclei (%)” value [5] was 25%. The “Population Tubulin-Different-Phenotype (%)” value [5] was 66%, the “Total Cell Count” value [5] was 95 and the “Population Apoptotic (%)” value [6] was 50%. The “Population Fragmented Nuclei (%)” value [6] was 7%, the “Population Healthy Nuclei (%)” value [6] was 76% and the “Population Hoechst High Intensity Objects (%)” value [6] was 8%. For the same compound, the “Population Membrane Permeable-Phenotype (%)” value [6] was 10%, the “Population Mitochondria Different-Phenotype (%)” value [6] was 57% and the “Population Mitotic Cells (%)” value [6] was 50%. For the same compound, the “Population Normal (%)” value [6] was 91%, the “Population Pyknosed Nuclei (%)” value [6] was 15% and the “Population Tubulin-Different-Phenotype (%)” value [6] was 50%. For the same compound, the “Total Cell Count” value [6] was 57, the “Population Apoptotic (%)” value [7] was 84% and the “Population Fragmented Nuclei (%)” value [7] was 32%. The “Population Healthy Nuclei (%)” value [7] was 53%, the “Population Hoechst High Intensity Objects (%)” value [7] was 18% and the “Population Membrane Permeable-Phenotype (%)” value [7] was 17%. For the same compound, the “Population Mitochondria Different-Phenotype (%)” value [7] was 62%, the “Population Mitotic Cells (%)” value [7] was 15% and the “Population Normal (%)” value [7] was 81%. For the same compound, the “Population Pyknosed Nuclei (%)” value [7] was 14%, the “Population Tubulin-Different-Phenotype (%)” value [7] was 90% and the “Total Cell Count” value [7] was 161. The “Population Apoptotic (%)” value [8] was 95%, the “Population Fragmented Nuclei (%)” value [8] was 16% and the “Population Healthy Nuclei (%)” value [8] was 58%. The “Population Hoechst High Intensity Objects (%)” value [8] was 4%, the “Population Membrane Permeable-Phenotype (%)” value [8] was 98% and the “Population Mitochondria Different-Phenotype (%)” value [8] was 100%. For the same compound, the “Population Mitotic Cells (%)” value [8] was 4%, the “Population Normal (%)” value [8] was 95% and the “Population Pyknosed Nuclei (%)” value [8] was 25%. For the same compound, the “Population Tubulin-Different-Phenotype (%)” value [8] was 100%, the “Total Cell Count” value [8] was 96 and the “Population Apoptotic (%)” value [9] was 58%. For the same compound, the “Population Fragmented Nuclei (%)” value [9] was 38%, the “Population Healthy Nuclei (%)” value [9] was 41% and the “Population Hoechst High Intensity Objects (%)” value [9] was 11%. The “Population Membrane Permeable-Phenotype (%)” value [9] was 28%, the “Population Mitochondria Different-Phenotype (%)” value [9] was 11% and the “Population Mitotic Cells (%)” value [9] was 41%. For the same compound, the “Population Normal (%)” value [9] was 88%, the “Population Pyknosed Nuclei (%)” value [9] was 20% and the “Population Tubulin-Different-Phenotype (%)” value [9] was 54%. The “Total Cell Count” value [9] was 95, the “Population Apoptotic (%)” value [10] was 75% and the “Population Fragmented Nuclei (%)” value [10] was 31%. For the same compound, the “Population Healthy Nuclei (%)” value [10] was 61%, the “Population Hoechst High Intensity Objects (%)” value [10] was 8% and the “Population Membrane Permeable-Phenotype (%)” value [10] was 10%. For the same compound, the “Population Mitochondria Different-Phenotype (%)” value [10] was 1%, the “Population Mitotic Cells (%)” value [10] was 25% and the “Population Normal (%)” value [10] was 91%. The “Population Pyknosed Nuclei (%)” value [10] was 7%, the “Population Tubulin-Different-Phenotype (%)” value [10] was 73% and the “Total Cell Count” value [10] was 123. For the same compound, the “Population Apoptotic (%)” value [11] was 90%, the “Population Fragmented Nuclei (%)” value [11] was 40% and the “Population Healthy Nuclei (%)” value [11] was 52%. For the same compound, the “Population Hoechst High Intensity Objects (%)” value [11] was 30%, the “Population Membrane Permeable-Phenotype (%)” value [11] was 13% and the “Population Mitochondria Different-Phenotype (%)” value [11] was 34%. The “Population Mitotic Cells (%)” value [11] was 10%, the “Population Normal (%)” value [11] was 69% and the “Population Pyknosed Nuclei (%)” value [11] was 6%. The “Population Tubulin-Different-Phenotype (%)” value [11] was 84%, the “Total Cell Count” value [11] was 207 and the “Population Apoptotic (%)” value [12] was 66%. The “Population Fragmented Nuclei (%)” value [12] was 38%, the “Population Healthy Nuclei (%)” value [12] was 57% and the “Population Hoechst High Intensity Objects (%)” value [12] was 25%. The “Population Membrane Permeable-Phenotype (%)” value [12] was 22%, the “Population Mitochondria Different-Phenotype (%)” value [12] was 39% and the “Population Mitotic Cells (%)” value [12] was 33%. For the same compound, the “Population Normal (%)” value [12] was 74%, the “Population Pyknosed Nuclei (%)” value [12] was 3% and the “Population Tubulin-Different-Phenotype (%)” value [12] was 88%. For the same compound, the “Total Cell Count” value [12] was 253.
For CNCc1ccccc1-c1csc([C@H](C)Nc2nc(C)nc3cc(OC)c(OC)cc23)c1 [BAY-294], the “Population Apoptotic (%)” value [3] was 43% and 56% and 82%, the “Population Fragmented Nuclei (%)” value [3] was 26% and 31% and 27% and the “Population Membrane Permeable-Phenotype (%)” value [3] was 18% and 34% and 33%. The “Population Normal (%)” value [3] was 70% and 93% and 84%, the “Population Pyknosed Nuclei (%)” value [3] was 25% and 52% and 62% and the “Population Tubulin-Different-Phenotype (%)” value [3] was 34% and 69% and 83%. For the same compound, the “Population Apoptotic (%)” value [4] was 78% and 55% and 57%, the “Population Fragmented Nuclei (%)” value [4] was 54% and 37% and 46% and the “Population Hoechst High Intensity Objects (%)” value [4] was 27% and 35% and 55%. For the same compound, the “Population Mitotic Cells (%)” value [4] was 21% and 45% and 42%, the “Population Normal (%)” value [4] was 72% and 64% and 44% and the “Population Pyknosed Nuclei (%)” value [4] was 31% and 19% and 30%. The “Population Tubulin-Different-Phenotype (%)” value [4] was 77% and 56% and 100%, the “Population Apoptotic (%)” value [7] was 54% and 89% and the “Population Fragmented Nuclei (%)” value [7] was 17% and 38% and 29%. The “Population Hoechst High Intensity Objects (%)” value [7] was 41% and 14% and 31%, the “Population Normal (%)” value [7] was 58% and 85% and 68% and the “Population Pyknosed Nuclei (%)” value [7] was 32% and 54% and 49%. For the same compound, the “Population Tubulin-Different-Phenotype (%)” value [7] was 31% and 43% and 83%, the “Population Apoptotic (%)” value [8] was 31% and 93% and 78% and the “Population Fragmented Nuclei (%)” value [8] was 33% and 60% and 52%. The “Population Hoechst High Intensity Objects (%)” value [8] was 37% and 38% and 54%, the “Population Normal (%)” value [8] was 62% and 61% and 45% and the “Population Pyknosed Nuclei (%)” value [8] was 29% and 33% and 27%. For the same compound, the “Population Apoptotic (%)” value [11] was 75%, the “Population Fragmented Nuclei (%)” value [11] was 40% and the “Population Healthy Nuclei (%)” value [11] was 44%. The “Population Hoechst High Intensity Objects (%)” value [11] was 35%, the “Population Membrane Permeable-Phenotype (%)” value [11] was 43% and the “Population Mitochondria Different-Phenotype (%)” value [11] was 52%. For the same compound, the “Population Mitotic Cells (%)” value [11] was 25%, the “Population Normal (%)” value [11] was 64% and the “Population Pyknosed Nuclei (%)” value [11] was 15%. The “Population Tubulin-Different-Phenotype (%)” value [11] was 65%, the “Population Apoptotic (%)” value [12] was 100% and the “Population Fragmented Nuclei (%)” value [12] was 84%. The “Population Healthy Nuclei (%)” value [12] was 8%, the “Population Hoechst High Intensity Objects (%)” value [12] was 31% and the “Population Membrane Permeable-Phenotype (%)” value [12] was 0%. For the same compound, the “Population Mitochondria Different-Phenotype (%)” value [12] was 100%, the “Population Mitotic Cells (%)” value [12] was 0% and the “Population Normal (%)” value [12] was 68%. For the same compound, the “Population Pyknosed Nuclei (%)” value [12] was 7% and the “Population Tubulin-Different-Phenotype (%)” value [12] was 0%.
